Results reported in ChEMBL document CHEMBL1155412, “Novel powerful water-soluble lipid immunoadjuvants inducing mouse dendritic cell maturation and B cell proliferation using TLR2 pathway” (Bioorg Med Chem Lett, 2010).
Active and inactive are the calls of the source. The rule behind the calls is not given here.

Assays:
[1] = molecular target: Toll-like receptor 2 (Mus musculus) (UniProt Q9QUN7); test: Induction of TLR2-mediated mouse D1 dendritic cells maturation assessed as expression of CD54 and CD86 activation markers at 0.5 ug/ml to 5 ug/ml after 24 hrs by flow cytometry in the presence of polymyxin B; assay type: cell-based
Sequence of Toll-like receptor 2 (Mus musculus) (Q9QUN7 whole entry): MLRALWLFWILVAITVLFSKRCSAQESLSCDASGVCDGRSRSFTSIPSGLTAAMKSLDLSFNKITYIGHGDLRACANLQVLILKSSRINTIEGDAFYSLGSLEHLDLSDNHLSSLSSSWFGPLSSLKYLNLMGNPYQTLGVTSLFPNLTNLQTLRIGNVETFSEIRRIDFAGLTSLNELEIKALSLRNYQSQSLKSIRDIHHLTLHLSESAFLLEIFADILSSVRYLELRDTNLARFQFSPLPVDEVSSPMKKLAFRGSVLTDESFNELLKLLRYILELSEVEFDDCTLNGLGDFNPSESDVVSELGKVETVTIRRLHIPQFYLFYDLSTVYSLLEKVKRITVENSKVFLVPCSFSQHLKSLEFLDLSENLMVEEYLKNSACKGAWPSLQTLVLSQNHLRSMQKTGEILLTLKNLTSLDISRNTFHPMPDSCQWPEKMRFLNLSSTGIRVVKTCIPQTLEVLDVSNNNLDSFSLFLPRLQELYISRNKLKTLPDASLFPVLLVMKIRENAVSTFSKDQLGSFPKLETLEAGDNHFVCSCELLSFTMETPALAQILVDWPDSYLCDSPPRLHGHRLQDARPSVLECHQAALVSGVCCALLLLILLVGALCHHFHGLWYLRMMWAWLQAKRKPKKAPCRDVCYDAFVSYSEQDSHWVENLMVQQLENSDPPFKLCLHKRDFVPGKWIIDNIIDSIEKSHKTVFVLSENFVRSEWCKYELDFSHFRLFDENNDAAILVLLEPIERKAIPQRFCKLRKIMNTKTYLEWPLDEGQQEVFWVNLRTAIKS

[2] = molecular target: Toll-like receptor 2 (Mus musculus) (UniProt Q9QUN7); test: Induction of TLR2-mediated mouse spleen B cells proliferation assessed as [3H]thymidin uptake at 0.02 ug/ml after 72 hrs
Procedure, shortened: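 Purified mouse spleen B cells cultured with analogs at indicated concentrations for 72 h; proliferation by [3H]-thymidine uptake. Stimulation index = mean cpm stimulated / mean cpm unstimulated; mean SI ± SD of three independent experiments, each in triplicate.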

[3] = molecular target: Toll-like receptor 2 (Mus musculus) (UniProt Q9QUN7); test: Induction of TLR2-mediated mouse D1 dendritic cells maturation assessed as expression of CD54 and CD86 activation markers at 0.5 ug/ml after 24 hrs by flow cytometry in the presence of antagonist anti-TLR2 antibody treated 25 mins after anti-TLR2 antibody challenge
[4] = molecular target: Toll-like receptor 2 (Mus musculus) (UniProt Q9QUN7); test: Induction of TLR2-mediated mouse spleen B cells proliferation assessed as [3H]thymidin uptake at 0.16 ug/ml after 72 hrs in the presence of antagonist anti-TLR2 antibody treated 25 mins after anti-TLR2 antibody challenge; assay type: functional, tissue-based

Row | Activity [1] | Activity [2] | Activity [3] | Activity [4] | SMILES
1 | Active | Active | inactive | inactive | CCCCCCCCCCCCCCCC(=O)OC[C@H](CSC[C@H](NC(=O)COCCOCCOCCOCCOCCOCCOCCOCCOCCOCCOCCOCCOCCOCCOCCOCCOCCOCCOCCOCCOCCOCCOCCOCCOCCOCCOCCOCCOCCOCCOCCOCCOCCOCCOCCOCCOCCOCCOCCOCCOCCOCCOCCOCCOC)C(=O)N[C@@H](C)C(=O)NCC(=O)O)OC(=O)CCCCCCCCCCCCCCC
2 | Active | Active | inactive | inactive | CCCCCCCCCCCCCCCC(=O)OC[C@H](CSC[C@H](N)C(=O)N[C@@H](C)C(=O)NCC(=O)NCCOCCOCCOCCOCCOCCOCCOCCOCCOCCOCCOCCOCCOCCOCCOCCOCCOCCOCCOCCOCCOCCOCCOCCOCCOCCOCCOCCOCCOCCOCCOCCOCCOCCOCCOCCOCCOCCOCCOCCOCCOCCOCCOCCOCCOC)OC(=O)CCCCCCCCCCCCCCC
3 | Active | Active | inactive | inactive | CCCCCCCCCCCCCCCC(=O)OC[C@H](CSC[C@H](N)C(=O)N[C@@H](C)C(=O)NCC(=O)NCCSSCCNC(=O)CNC(=O)OCCOCCOCCOCCOCCOCCOCCOCCOCCOCCOCCOCCOCCOCCOCCOCCOCCOCCOCCOCCOCCOCCOCCOCCOCCOCCOCCOCCOCCOCCOCCOCCOCCOCCOCCOCCOCCOCCOCCOCCOCCOCCOCCOCCO)OC(=O)CCCCCCCCCCCCCCC
4 | Active | Active | inactive | inactive | CCCCCCCCCCCCCCCC(=O)N[C@@H](CSC[C@@H](COC(=O)CCCCCCCCCCCCCCC)OC(=O)CCCCCCCCCCCCCCC)C(=O)N[C@@H](C)C(=O)NCC(=O)NCCOCCOCCOCCOCCOCCOCCOCCOCCOCCOCCOCCOCCOCCOCCOCCOCCOCCOCCOCCOCCOCCOCCOCCOCCOCCOCCOCCOCCOCCOCCOCCOCCOCCOCCOCCOCCOCCOCCOCCOCCOCCOCCOCCOCCOC
